Tests used:
Assay type in all cases: functional
UACC-62 = assay: Growth inhibition of human UACC62 cells assessed as cell growth at 10 uM after 48 hrs by sulforhodamine B assay; details: UACC-62, 48 h, read-out: Activity
Outline: (§1)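 NCI-60 single-dose screen at 10^-5 M. Cells plated at 5,000–40,000/well by doubling time and grown 24 h at 37 °C, 5% CO2, then drug added from DMSO stock for 48 h continuous exposure. Adherent cells fixed with cold TCA (final 10%), suspension cells with 16% TCA. SRB stain read at 515 nm. Reported as growth percent relative to untreated controls and time-zero plates.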

[1] = Growth inhibition of human NCI-ADR-RES cells assessed as cell growth at 10 uM after 48 hrs by sulforhodamine B assay; details: read-out: Activity
Outline: (§2)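 NCI-60 primary single-dose screen at 10^-5 M, 48 h continuous exposure. Adherent cells were fixed with cold TCA (10% final) and suspension cells with 16% final TCA, then stained with 0.4% SRB in 1% acetic acid. Bound dye was solubilized in 10 mM Tris base and read at 515 nm. Output is growth percent relative to untreated controls, and GI% is 100 minus growth percent.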

LOX IMVI = assay: Growth inhibition of human LOXIMVI cells assessed as cell growth at 10 uM after 48 hrs by sulforhodamine B assay; details: read-out: Activity; outline: as §2
SF-268 = assay: Growth inhibition of human SF268 cells assessed as cell growth at 10 uM after 48 hrs by sulforhodamine B assay; details: SF-268, 48 h, read-out: Activity; outline: as §1
SK-MEL-2 = assay: Growth inhibition of human SK-MEL-2 cells assessed as cell growth at 10 uM after 48 hrs by sulforhodamine B assay; details: SK-MEL-2, 48 h, read-out: Activity; outline: as §1
[2] = Growth inhibition of human EKVX cells assessed as cell growth at 10 uM after 48 hrs by sulforhodamine B assay; details: read-out: Activity; outline: as §2
NCI-H460 = assay: Growth inhibition of human NCI-H460 cells assessed as cell growth at 10 uM after 48 hrs by sulforhodamine B assay; details: NCI-H460, 48 h; outline: as §1
OVCAR-8 = assay: Growth inhibition of human OVCAR8 cells assessed as cell growth at 10 uM after 48 hrs by sulforhodamine B assay; details: OVCAR-8, 48 h, read-out: Activity; outline: as §1
SR = assay: Growth inhibition of human SR cells assessed as cell growth at 10 uM after 48 hrs by sulforhodamine B assay; details: read-out: Activity; outline: as §1
RXF 393 = assay: Growth inhibition of human RXF393 cells assessed as cell growth at 10 uM after 48 hrs by sulforhodamine B assay; details: RXF 393, 48 h, read-out: Activity; outline: as §1
CCRF-CEM = assay: Growth inhibition of human CCRF-CEM cells assessed as cell growth at 10 uM after 48 hrs by sulforhodamine B assay; details: read-out: Activity
Outline: (§3)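 NCI-60 primary screen at a single dose of 10^-5 M. Output is mean growth percent of treated cells relative to untreated controls, where values between 0 and 100 indicate growth inhibition and values below 0 indicate cytotoxicity. Cells were plated 24 h before drug, incubated 48 h at 37 °C, 5% CO2, and stained with SRB after TCA fixation. Suspension cells were fixed with 80% TCA (16% final).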

SK-MEL-5 = assay: Growth inhibition of human SK-MEL-5 cells assessed as cell growth at 10 uM after 48 hrs by sulforhodamine B assay; details: SK-MEL-5, 48 h, read-out: Activity; outline: as §1
CAKI-1 = assay: Growth inhibition of human CAKI-1 cells assessed as cell growth at 10 uM after 48 hrs by sulforhodamine B assay; details: CAKI-1, 48 h, read-out: Activity; outline: as §3
MCF7 = assay: Growth inhibition of human MCF7 cells assessed as cell growth at 10 uM after 48 hrs by sulforhodamine B assay; details: MCF7, 48 h, read-out: Activity; outline: as §2
KM12 = assay: Growth inhibition of human KM12 cells assessed as cell growth at 10 uM after 48 hrs by sulforhodamine B assay; details: KM12, 48 h, read-out: Activity; outline: as §2
OVCAR-3 = assay: Growth inhibition of human OVCAR3 cells assessed as cell growth at 10 uM after 48 hrs by sulforhodamine B assay; details: OVCAR-3, 48 h, read-out: Activity; outline: as §1
HCT-116 = assay: Growth inhibition of human HCT116 cells assessed as cell growth at 10 uM after 48 hrs by sulforhodamine B assay; details: HCT-116, 48 h, read-out: Activity; outline: as §2
TK-10 = assay: Growth inhibition of human TK10 cells assessed as cell growth at 10 uM after 48 hrs by sulforhodamine B assay; details: TK-10, 48 h, read-out: Activity; outline: as §1
A498 = assay: Growth inhibition of human A498 cells assessed as cell growth at 10 uM after 48 hrs by sulforhodamine B assay; details: A498, 48 h, read-out: Activity; outline: as §3
[3] = Growth inhibition of human Hs 578T cells assessed as cell growth at 10 uM after 48 hrs by sulforhodamine B assay; details: read-out: Activity; outline: as §2
SK-OV-3 = assay: Growth inhibition of human SKOV3 cells assessed as cell growth at 10 uM after 48 hrs by sulforhodamine B assay; details: SK-OV-3, 48 h, read-out: Activity; outline: as §1
MDA-MB-435 = assay: Growth inhibition of human MDA-MB-435 cells assessed as cell growth at 10 uM after 48 hrs by sulforhodamine B assay; details: MDA-MB-435, 48 h, read-out: Activity; outline: as §2
[4] = Growth inhibition of human HCC2998 cells assessed as cell growth at 10 uM after 48 hrs by sulforhodamine B assay; details: HCC 2998, 48 h, read-out: Activity; outline: as §2
NCI-H226 = assay: Growth inhibition of human NCI-H226 cells assessed as cell growth at 10 uM after 48 hrs by sulforhodamine B assay; details: NCI-H226, 48 h, read-out: Activity; outline: as §2
MDA-MB-468 = assay: Growth inhibition of human MDA-MB-468 cells assessed as cell growth at 10 uM after 48 hrs by sulforhodamine B assay; details: MDA-MB-468, 48 h, read-out: Activity; outline: as §2
U-251 = assay: Growth inhibition of human U251 cells assessed as cell growth at 10 uM after 48 hrs by sulforhodamine B assay; details: U-251, 48 h, read-out: Activity; outline: as §1
M14 = assay: Growth inhibition of human M14 cells assessed as cell growth at 10 uM after 48 hrs by sulforhodamine B assay; details: M14, 48 h, read-out: Activity; outline: as §2
SNB-19 = assay: Growth inhibition of human SNB19 cells assessed as cell growth at 10 uM after 48 hrs by sulforhodamine B assay; details: SNB-19, 48 h, read-out: Activity; outline: as §1
A549 = assay: Growth inhibition of human A549 cells assessed as cell growth at 10 uM after 48 hrs by sulforhodamine B assay; details: A549, 48 h, read-out: Activity; outline: as §3
786-0 = assay: Growth inhibition of human 786-0 cells assessed as cell growth at 10 uM after 48 hrs by sulforhodamine B assay; details: 786-0, 48 h, read-out: Activity; outline: as §3
SNB-75 = assay: Growth inhibition of human SNB75 cells assessed as cell growth at 10 uM after 48 hrs by sulforhodamine B assay; details: SNB-75, 48 h, read-out: Activity; outline: as §1

Row | Compound | growth at 10 µM (UACC-62) | growth at 10 µM [1] | growth at 10 µM (LOX IMVI) | growth at 10 µM (SF-268) | growth at 10 µM (SK-MEL-2) | growth at 10 µM [2] | growth at 10 µM (OVCAR-8) | growth at 10 µM (SR) | growth at 10 µM (RXF 393) | growth at 10 µM (CCRF-CEM) | growth at 10 µM (SK-MEL-5) | growth at 10 µM (CAKI-1) | growth at 10 µM (MCF7) | growth at 10 µM (KM12) | growth at 10 µM (OVCAR-3) | growth at 10 µM (HCT-116) | growth at 10 µM (TK-10) | growth at 10 µM (A498) | growth at 10 µM [3] | growth at 10 µM (SK-OV-3) | further results
1 | Cc1cc(=O)oc2cc(OCCn3c(C)nn(-c4ccc(Cl)cc4)c3=O)ccc12 | 43.3% | 24.7% | 48% | 50.3% | 3.55% | 58.7% | 17.7% | 21.2% | 37.4% | 13.4% | 10.8% | 19.5% | 15.8% | 31.4% | 14.8% | 15.1% | 59.6% | 25.7% | 34.8% | 41.1% | inhibition of growth at 10 µM (NCI-H460; read-out: GI): 17.2%; growth at 10 µM (MDA-MB-435): -38.5%; growth at 10 µM [4]: 46.7%; growth at 10 µM (NCI-H226): 50.1%; growth at 10 µM (MDA-MB-468): 16.1%; growth at 10 µM (U-251): 31.4%; growth at 10 µM (M14): 14.7%; growth at 10 µM (SNB-19): 54.5%; growth at 10 µM (A549): 30.2%; growth at 10 µM (786-0): 32.9%; growth at 10 µM (SNB-75): 20.4%
2 | Cc1nn(-c2ccc(Cl)cc2)c(=O)n1CCN1CCOCC1 | 82.8% | 75.9% | 81.6% | 48.4% | 61.1% | 75.5% | 116% | 95.3% | 42.1% | 63.2% | 80.3% | 72.4% | 73.4% | 81.3% | 79.2% | 29.5% | 64.4% | 105% | 42.7% | 42.8% | growth at 10 µM (NCI-H460; read-out: Activity): 41.8%; growth at 10 µM (MDA-MB-435): 84.9%; growth at 10 µM [4]: 91.3%; growth at 10 µM (NCI-H226): 79.4%; growth at 10 µM (MDA-MB-468): 90.3%; growth at 10 µM (U-251): 42.9%; growth at 10 µM (M14): 69.8%; growth at 10 µM (SNB-19): 58.7%; growth at 10 µM (A549): 56.4%; growth at 10 µM (786-0): 59.4%; growth at 10 µM (SNB-75): 7.65%
